# T cruzi inh – T. cruzi replication inhibition | T. cruzi beta-gal in NIH3T3, luminescence, 90 h | inhibition, % (concentration not given with the values) | 300,000 tested, 1.4% active | AID 1885;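 active = mean inhibition across valid replicates above about 55%, limit read from the data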;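 also: signal also drops with host cell toxicity which is not excluded here; 0% = plate median of DMSO wells and 100% = zero luminescence signal; higher percent means less beta-gal luminescence so fewer parasites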
#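 System: mouse NIH/3T3 fibroblasts infected with β-gal-expressing T. cruzi Tulahuen C4 / Input: NIH/3T3 cells, 5,000 per well / Buffer or medium: Low-serum DMEM with 2% FBS / Probe or stimulus: 5000 reporter trypomastigotes per well / Schedule: ≥90 h infection period, 3 h prior cell attachment / Measured by: GalScreen luminescence, 60 min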
# Beta apoptosis – beta cell apoptosis inhibition; INS-1E cytokine-induced death, ATP luminescence, 48 h; percent of positive-control rescue, neutral wells zero; 300,000 tested, 0.8% active; protection from apoptosis, % (no concentration beside the values);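 active = Every replicate reaches about 75%, or at least half do and their mean reaches it too, limit read from the data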;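 also: 0% = cytokine-treated negative control wells and 100% = positive control rescue; higher means more ATP so stronger rescue from cytokine killing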
# Mdm2-MdmX inh – disrupts the human Mdm2-MdmX interaction | O15151+Q00987 | SaOS-2 split-luciferase Mdm2/MdmX complementation, luminescence | inhibition, % at 8 µM | 330,000 tested, 3% active | AID 485346;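 active = inhibition of at least 50% at 8 µM in the primary screen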
# Target sequence (O15151 whole entry, looked up): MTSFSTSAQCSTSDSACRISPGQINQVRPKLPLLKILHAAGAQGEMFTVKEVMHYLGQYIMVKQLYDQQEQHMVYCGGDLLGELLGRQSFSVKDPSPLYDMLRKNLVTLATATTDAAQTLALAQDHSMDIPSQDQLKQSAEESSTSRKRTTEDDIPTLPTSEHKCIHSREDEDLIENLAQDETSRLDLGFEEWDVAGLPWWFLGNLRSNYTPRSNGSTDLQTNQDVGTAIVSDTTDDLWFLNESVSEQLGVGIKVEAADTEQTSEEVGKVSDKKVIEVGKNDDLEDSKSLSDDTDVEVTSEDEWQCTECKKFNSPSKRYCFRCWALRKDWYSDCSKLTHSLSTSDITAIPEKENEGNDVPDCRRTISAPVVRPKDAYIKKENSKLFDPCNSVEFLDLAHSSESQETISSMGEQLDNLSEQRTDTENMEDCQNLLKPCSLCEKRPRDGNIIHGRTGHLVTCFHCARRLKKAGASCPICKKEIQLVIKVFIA
# Target sequence (Q00987 whole entry, looked up): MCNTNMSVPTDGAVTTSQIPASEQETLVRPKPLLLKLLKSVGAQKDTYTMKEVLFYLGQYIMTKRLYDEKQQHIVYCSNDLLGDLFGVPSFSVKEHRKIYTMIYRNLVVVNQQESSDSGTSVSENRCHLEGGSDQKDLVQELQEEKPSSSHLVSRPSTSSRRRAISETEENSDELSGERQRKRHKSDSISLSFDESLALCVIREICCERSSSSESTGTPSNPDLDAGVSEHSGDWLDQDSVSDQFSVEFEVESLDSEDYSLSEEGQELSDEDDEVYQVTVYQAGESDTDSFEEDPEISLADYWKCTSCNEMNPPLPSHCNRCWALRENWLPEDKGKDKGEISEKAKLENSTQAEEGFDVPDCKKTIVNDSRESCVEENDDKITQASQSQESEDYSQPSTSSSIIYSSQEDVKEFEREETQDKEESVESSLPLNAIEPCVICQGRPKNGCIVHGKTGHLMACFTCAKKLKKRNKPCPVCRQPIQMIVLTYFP
# CSC inhib – cancer stem cell inhibition | AID 2717 | 300,000 tested, 1.1% active | inhibition, % at 7.5 µM | cancer stem cell-like cells viability, luminescence; in the data active = inhibition above about 75%; tested in HMLE shEcad cells
# Lmaj promast – inhibitors of Leishmania major promastigote growth; Leishmania major promastigotes, resazurin fluorescence viability; inhibition, % at 10 µM; 200,000 tested, 9% active; AID 1063; in the data active = inhibition above about 50%;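 also: promastigotes grown with compound for 44 hours at 28 °C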
# SKKanGAS inh – blocks kanamycin growth of S. pyogenes SKKanGAS strain. BacTiter-Glo, 6 h. inhibition, % at 7.5 µM. 300,000 tested, 1.3% active. AID 1662;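 active = mean replicate score, as percent of positive control median, at least 50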;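 also: strain carries kanamycin resistance gene driven by streptokinase promoter and grows in 40 µg/ml kanamycin; loss of luminescence reflects streptokinase promoter inhibition or plain growth inhibition; 0% = median of DMSO wells and 100% = positive control at its reference dose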
# * = called active by the depositor; / = not tested or not shown; ! = a repeat was not active. Shown are actives, neighbours in structure and some others; about 9.4% of the full set was active somewhere.
SMILES,T cruzi inh,Beta apoptosis,Mdm2-MdmX inh,CSC inhib,Lmaj promast,SKKanGAS inh
O=C(CN1C(=O)CC(c2ccccc2)S(=O)(=O)c2ccccc21)N1CCCC1 (stereo unspecified),-13,0,11,2,-7,3
COc1ccc(Cn2c(O)c(C=Nc3ccccc3)c3ccccc3c2=O)cc1,31,2,19,2,31,9
Cc1cccc(OCCCC(=O)Nc2ccc(N(C)C)cc2)c1,13,-2,-84,36,97*,-2
O=P(OC1CCCCC1)(OC1CCCCC1)C(O)c1c(Cl)cccc1Cl (stereo unspecified),27,-7,21,21,53*,8
COc1cccc(OCC(O)CN2CCC(Cc3ccccc3)CC2)c1 (stereo unspecified),17,-11,22,22,95*,-2
Cc1nn(-c2ccccc2)c2c1C(c1ccc(Cl)cc1)N(c1ccccc1)C(=O)N2 (stereo unspecified),14,-3,11,2,30,19
COc1ccccc1NC(=O)c1ccc(NC(=O)c2cc3c(s2)CCC3)cc1,21,10,23,-9,4,73*
CC12CC3(C)CC(C)(C1)CC(C(=O)NC1=NCCS1)(C2)C3,15,-8,-9,2,16,84*
CCOc1ccc(-c2nc(-c3ccncc3)no2)cc1OCC,-16,4,-53,-5,89*,-5
COCCCn1c(SCCc2ccccc2)nc2cc(OC)c(OC)cc2c1=N,44,5,38,83*,51*,0
CC(C)CC1(C)N=C(c2ccccc2)C(=S)N1 (stereo unspecified),8,0,/,-20,-2,1
C=CCC(=O)OCC(=O)Nc1ccc(Oc2ccccc2)cc1,/,/,/,/,97*,/
COc1ccc(CNC(=O)C2CCN(S(=O)(=O)N3CCCCC3)CC2)c(OC)c1,18,-2,20,-10,/,-12
CCOc1cc(/C=N/NC(N)=S)cc(Br)c1OCc1ccccc1C,79*,12,24,45,100*,17
Cc1ccc(Nc2nc(NCCCN3CCOCC3)nc(N)c2[N+](=O)[O-])cc1C,4,2,24,13,52*,-5
Cc1ccc(NC(=S)N2CCN(C3CCCCC3)CC2)cc1,-4,-8,2,10,84*,-4
NC(=O)c1ccccc1OCC(=O)N1CCC(Cc2ccccc2)CC1,/,51,17,/,/,/
CC(=O)Nc1ccc(NC(=O)C2CCN(c3ccc(C(F)(F)F)cn3)CC2)cc1,-11,1,14,-6,-9,0
Cc1ccc(S(=O)(=O)Nc2ccc(N3CCCCC3)cc2)cc1,20,20,6,8,16,-4
O=Cc1ccc(-c2ccc([N+](=O)[O-])cc2Cl)o1,/,/,/,/,60*,/
CN1c2ccccc2C(C)(C)C12CC(CCl)=NO2 (stereo unspecified),-1,6,-28,19,9,-9
Cc1ccc(CNC(=O)CSc2nc3ccccc3[nH]2)cc1,10,5,3,1,/,-5
Cc1cc(N2CCCN(C)CC2)nc2cc(Cl)ccc12,47,-3,-2,50,80*,9
COc1cc(/C=N\NC(=O)C(C)(C)O)ccc1OC/C=C/c1ccccc1,6,-2,27,21,/,12
COc1ccc(NC(=O)CN2CCC(NC(=O)C3CCCCC3)CC2)cc1,-2,-7,19,-5,70*,0
SMILES,T cruzi inh,Beta apoptosis,Mdm2-MdmX inh,CSC inhib,Lmaj promast,SKKanGAS inh
CCc1ccc(NC2=CC(=O)CC(c3ccco3)C2)cc1 (stereo unspecified),7,-1,16,0,63*,-7
CCC(C(=O)O)N1C(=O)C2CCCCC2C1=O (stereo unspecified),-8,-1,-16,-23,/,-1
COc1ccc(C2=C(CN(C)C)C(c3ccccc3)c3ccccc3O2)cc1 (stereo unspecified),26,7,38,29,100*!,-18
COc1cc(CN2CCCC(C(=O)c3ccccc3SC)C2)cc(OC)c1 (stereo unspecified),68*,-2,13,19,6,-14
COc1ccc(OC)c(NC(=O)c2ccc(Cl)cc2)c1,10,-4,27,-6,-9,0
CCC(C)N(C(=O)Cn1nnc(-c2ccc(Cl)cc2)n1)C1CCS(=O)(=O)C1 (stereo unspecified),7,/,-2,-4,/,-2
O=C(NCCc1c[nH]c2ccccc12)C(=O)NCC(c1cccnc1)N1CCN(c2ccccc2)CC1 (stereo unspecified),42,23,26,7,100*,5
Cc1nnc(SCC(=O)N(CC(C)C)c2c(N)n(Cc3ccccc3)c(=O)[nH]c2=O)n1N,-10,/,-1,-9,/,-4
COc1ccc(C2N(C(C)=O)CCN2S(=O)(=O)c2ccc(C)cc2)cc1 (stereo unspecified),0,/,-1,-9,/,-2
COc1ccc(CC2(CO)CCN(Cc3cnc(-c4ccccc4C)nc3)CC2)cc1,9,/,16,/,-5,-16
COc1ccccc1N1CC(C)(C)C(=O)N(C(=O)c2c(F)cccc2Cl)C1=S,-8,7,-12,-9,/,-5
CC(=O)Oc1ccccc1C(=O)Nc1ccccc1C(=O)N1CCCCC1,-9,0,-1,2,/,-1
CCOC(=O)C1CCN(c2c(NCc3ccc(C(=O)N(C)Cc4ccccc4)cc3)c(=O)c2=O)CC1,-9,-7,15,-19,-8,2
Cc1[nH]c2ccccc2c1/C=N/Nc1nncn1N,/,-4,-10,6,10,5
CC(C)CCn1c(O)c(N=NC(=O)Cn2ccc(C(F)(F)F)n2)c2ccccc21,17,-19,14,13,52*,-7
Cc1cc(Cl)ccc1OCCCC(=O)NCCCn1ccnc1,-7,-8,22,22,4,-17
Cc1c(C(=O)N/N=C/c2ccc(-c3ccccc3[N+](=O)[O-])o2)sc(N)c1C#N,12,5,/,0,71*,18
CC(C)CNC(=S)NC1CC2CCCC(C1)N2Cc1cccs1 (stereo unspecified),-5,-2,-4,-7,94*,1
CC1CCN(C(=O)c2ccc(SCc3ccccc3F)c([N+](=O)[O-])c2)CC1,40,2,7,32,69*,-4
COC(=O)c1ccc(Oc2nc(C)cc(Oc3ccccc3)n2)cc1,-5,-1,20,-9,95*,-3
COc1ccccc1C(=O)C1CCCN(Cc2cn[nH]c2C2CCCCC2)C1 (stereo unspecified),62*,4,21,-4,13,4
O=C(NC1CC1)c1ccc(CN(c2ccccc2)S(=O)(=O)c2ccccc2)cc1,-5,/,-12,-3,58*,11
CC(C)(C)C(=O)Cn1ncc(N2CCCC2)c(Br)c1=O,-7,0,14,-1,-1,-3

# High-throughput results deposited in PubChem by several laboratories.
